The source of these data is ChEMBL document CHEMBL1649477, “Trypanothione reductase high-throughput screening campaign identifies novel classes of inhibitors with antiparasitic activity” (Antimicrob Agents Chemother, 2009).

Each structure is given as a SMILES string. Where “and” joins values, the source holds several entries; their conditions need not be identical. Equal entries are not always repeated. Where only a bound is given, the exact number is not on record here.

Data set [1] in a line: Dissociation constant, pKa of the compound. The class given is physicochemical.
The nature of data set [2]: Solubility of the compound at pH 2. Format: physicochemical. The conditions noted are these: buffer.
Data set [3] is described as follows: Solubility of the compound at pH 6.5. The class given is physicochemical. The conditions noted are these: buffer.
The next data set deals with Liver microsomes. The experiment in a line: Intrinsic clearance in human liver microsomes assessed per mg of protein by liquid chromatography-mass spectrometry. The class given is ADME, Microsome. A digest of the protocol:
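Compound is incubated with human liver microsomes and NADPH, and parent loss is followed by LC-MS. Concentration versus time is fitted to exponential decay to give the first-order depletion rate constant. In vitro CLint and predicted hepatic extraction ratio are calculated from that constant.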
A general note: Microsomes from liver hold many membrane-bound enzymes, among them those of drug oxidation.

Data set [4] is described as follows: Distribution coefficient, log D of the compound at pH 7.4. Format: physicochemical. The conditions noted are these: octanol/water.
The nature of data set [5]: Cytotoxicity against rat L6 cells. The class given is cell-based.
The next data set concerns Plasmodium falciparum. The experiment in a line: Antiplasmodial activity against Plasmodium falciparum 3D7 erythrocytic stage. Format: functional, organism-based.
Another data set has as its system Trypanosoma cruzi. The experiment in a line: Antiprotozoal activity against Trypanosoma cruzi Tulahuen C2C4 amastigotes. The class given is functional, organism-based.
The subject of the next data set is Leishmania donovani. The experiment in a line: Antiprotozoal activity against Leishmania donovani MHOM/ET/67/L82 amastigotes. Format: functional, organism-based.
Data set [6] deals with T1, Trypanothione reductase (Trypanosoma cruzi, UniProt P28593). The experiment in a line: Inhibition of Trypanosoma cruzi X10/1 trypanothione reductase assessed as inhibition of thionitrobenzoate formation by microplate reader analysis. A digest of the protocol:
(§1)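 Recombinant T. cruzi TR (Silvio X10/1) coupled to DTNB-driven trypanothione regeneration. Enzyme (20 mU/ml), 12 μM T[S]2 and 200 μM DTNB in pH 7.5 HEPES/EDTA/BSA/Tween 20 buffer are preincubated ≥15 min at room temperature with compound. The reaction is started with 300 μM NADPH. Final conditions are 6 μM T[S]2, 100 μM DTNB and 150 μM NADPH. TNB absorbance at 410 nm is read for 12.5 min. Titrations are run in triplicate.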

Data set [7] relates to Trypanosoma brucei rhodesiense. The experiment in a line: Antitrypanosomal activity against Trypanosoma brucei rhodesiense STIB900 bloodstream forms. Format: functional, organism-based.
Data set [8] concerns the target T1, Trypanothione reductase. The experiment in a line: Inhibition of Trypanosoma cruzi trypanothione reductase assessed as inhibition of thionitrobenzoate formation by microplate reader analysis. In a few lines:
as §1

Data set [9] in a line: Cytotoxicity against human HT-29 cells. Format: cell-based.
Data set [10] concerns the target Glutathione reductase (Homo sapiens). The experiment in a line: Inhibition of human glutathione reductase.

T1 sequence (P28593 whole entry): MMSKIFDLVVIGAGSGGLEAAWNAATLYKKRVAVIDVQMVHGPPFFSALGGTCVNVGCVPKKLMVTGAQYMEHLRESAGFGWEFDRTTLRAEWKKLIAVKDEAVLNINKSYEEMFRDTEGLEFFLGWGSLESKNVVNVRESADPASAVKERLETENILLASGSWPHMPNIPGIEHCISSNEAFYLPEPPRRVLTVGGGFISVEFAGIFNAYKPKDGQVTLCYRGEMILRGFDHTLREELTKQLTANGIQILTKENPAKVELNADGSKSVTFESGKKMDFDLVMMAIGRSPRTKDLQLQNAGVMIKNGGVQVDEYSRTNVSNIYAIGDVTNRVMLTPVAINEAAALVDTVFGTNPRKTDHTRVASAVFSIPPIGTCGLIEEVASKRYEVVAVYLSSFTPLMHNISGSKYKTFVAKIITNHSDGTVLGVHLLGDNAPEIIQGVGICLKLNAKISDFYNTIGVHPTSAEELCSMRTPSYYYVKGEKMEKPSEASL

As a reminder, the pKa is the pH at which an ionisable group is half protonated. A high value points to a group that holds its proton tightly. What is called solubility is the dissolved amount per volume that the medium holds. Read a high solubility as much dissolved substance. In general, logD refers to lipophilicity at a set pH, counting ionised and neutral species. Read a low logD as lower lipophilicity. For the molecule `CCc1ccc2c(C)nc(NC3=NC(C)(C)C=C(C)N3)nc2c1`, the pKa in [1] worked out at 2.4. Also, the solubility in [2] and in data set [3] was more than 100 µM each time. In the data set with Liver microsomes, this molecule gave a CL of 90 µL/min/mg. Moreover, the logD in data set [4] was determined as 0.7.
A word on the CC50: it is the concentration at which the toxic effect on the cells reaches its halfway point. A lower CC50 goes with harm at low concentration. As a reminder, the IC50 is the midpoint of a concentration-inhibition curve. Consider `CN1C2CCC1CC(=NOC(c1ccccc1)c1ccc(Cl)cc1)C2` (configuration not stated), for which, in data set [5], the midpoint of cytotoxicity, the CC50, lay at 35 µM. The IC50 was 8 µM in the data set on Plasmodium falciparum; 0.1 µM in the data set on Trypanosoma cruzi; more than 30 µM in the data set with Leishmania donovani; 33 µM on Trypanothione reductase [6]; 3 µM in data set [7]. In [1], this molecule returned a pKa of 8.34. Also, the solubility in [2] and in data set [3] was more than 100 µM in each case. For the same molecule, the CL with Liver microsomes amounted to 31 µL/min/mg. Further, the logD in [4] is 2.9.
As to `CSc1nncc(-c2ccccc2)n1`, the IC50 at Trypanothione reductase [6] was more than 100 µM.
For the molecule `S=C(Nc1ccccc1)NC1CCN(Cc2ccccc2)CC1`, on Trypanothione reductase [8], the IC50 came out at 33 µM.
`S=C(Nc1cccnc1)NC1CCN(Cc2ccccc2)CC1` displayed a CC50 in data set [5] of 90 µM. For the same molecule, the IC50 with Plasmodium falciparum was 8.6 µM; with Trypanosoma cruzi, more than 30 µM; in the data set on Leishmania donovani, more than 30 µM; on Trypanothione reductase [6] it was 2 µM; in [7], 15 µM; at Trypanothione reductase [8] it was 1 µM and 3 µM.
On to `CN1/C(=C/C=C2\C=Nc3ccccc32)C=Cc2ccccc21`, for which, in [5], the CC50 came to 14 µM. Moreover, the IC50 in the data set on Plasmodium falciparum came out at 0.2 µM; in the data set with Trypanosoma cruzi it was 6 µM; in the data set with Leishmania donovani, 3 µM; on Trypanothione reductase [6] it was 23 µM; in data set [7], 0.1 µM.
For the molecule `CCCNC(=S)NC1CCN(Cc2ccccc2)CC1`, the IC50 at Trypanothione reductase [8] was more than 100 µM.
On the same count and under the same terms, with `O=C(Nc1cccnc1)NC1CCN(Cc2ccccc2)CC1` the figure was more than 100 µM; with `CCN1CCC(NC(=S)Nc2cccnc2)CC1`, more than 100 µM.
Regarding `CSc1nncc(-c2cnc(SC)c3c2CCCC3)n1`, the IC50 at Trypanothione reductase [6] was more than 100 µM.
`CCc1ccc2c(C)nc(NC3=NC(C)(C)CC(C)=N3)nc2c1`: the pKa in data set [1] amounted to 2. For the same molecule, the solubility in data set [2] and in data set [3] was more than 100 µM throughout. Also, the IC50 at Trypanothione reductase [6] turned out to be 32 µM. In the data set on Liver microsomes, this molecule came in with a CL of 90 µL/min/mg. The molecule also registered a logD in data set [4] of 3.6.
For the molecule `CCOc1ccc2c(C)nc(NC3=NC(C)(C)CC(C)=N3)nc2c1`, at Trypanothione reductase [6], the IC50 was 28 µM.
On the same count and under the same terms, the same measure for `Cc1cc(C)c2nc(Nc3nc(C)c(C)c(O)n3)nc(C)c2c1`: more than 100 µM.
As to `Cc1cc(C)c2c(C)nc(Nc3nc(C)cc(C)n3)nc2c1`, the CC50 in data set [5] was 11 µM. Further, the IC50 in the data set with Plasmodium falciparum is 4 µM; in the data set with Trypanosoma cruzi, 8 µM; in the data set on Leishmania donovani, 32 µM; at Trypanothione reductase [6], more than 100 µM; in [7] it was 27 µM.
Turning to `Cc1ccc2nc(Nc3nc(C)cc(C)n3)nc(C)c2c1`, the IC50 at Trypanothione reductase [6] was more than 100 µM.
For the molecule `Cc1cc(C)c2nc(NC(=N)N)nc(C)c2c1`, the IC50 on Trypanothione reductase [6] is more than 100 µM.
Turning to `N=c1n(CCOc2ccccc2)c2ccccc2n1CCN1CCCCC1`, the IC50 with Plasmodium falciparum was 2 µM; in the data set on Trypanosoma cruzi, 19 µM; with Leishmania donovani, more than 30 µM; at Trypanothione reductase [6], 9 µM; in data set [7], 0.6 µM; in data set [10], more than 100 µM. For the same molecule, the CC50 in [9] stood at 42 µM.
The molecule `CC1=CC(C)(C)N=C(Nc2nc(C)c3cc(C)cc(C)c3n2)N1` displayed a CC50 in [5] of 10 µM. The IC50 with Plasmodium falciparum worked out at 2 µM; with Trypanosoma cruzi it was 6 µM; in the data set on Leishmania donovani, 14 µM; at Trypanothione reductase [6], 17 µM; in data set [7], 1 µM.
As for `COc1nncc(-c2cnnc(SC)n2)n1`, the CC50 in data set [5] was found to be 30 µM. In addition, the IC50 is 0.2 µM with Plasmodium falciparum; 15 µM in the data set on Trypanosoma cruzi; 8 µM in the data set on Leishmania donovani; 27 µM at Trypanothione reductase [6]; 5 µM in [7].
For `Cc1nc(NC(=N)N)nc2ccccc12`, in [5], the CC50 is more than 64 µM. For the same molecule, the IC50 in the data set with Plasmodium falciparum was 42 µM; in the data set with Trypanosoma cruzi, 38 µM; in the data set on Leishmania donovani, more than 64 µM; on Trypanothione reductase [6] it was more than 100 µM; in data set [7], 39 µM.
`Nc1nc(N)nc(Nc2ccc([As]3SCC(CO)S3)cc2)n1` (configuration not stated) [MELARSOPROL] yielded an IC50 in data set [7] of 0.017 µM.
